Assay results reported in ChEMBL document CHEMBL4477207, “Discovery of Novel 3-Quinoline Carboxamides as Potent, Selective, and Orally Bioavailable Inhibitors of Ataxia Telangiectasia Mutated (ATM) Kinase” (J Med Chem, 2016).
Values after ≈ are worked out from the molar mass of the structure shown. Active and inactive are the calls of the source. The calls are words filed in the database; no cut-off is given here.

Experiments:
[1] = Volume of distribution at steady state in Han Wistar rat at 2 mg/kg, iv or 5 mg/kg, po; format: ADME, organism-based; settings: in vivo, read-out: Vdss
[2] = Fraction unbound in human plasma by equilibrium dialysis method; format: ADME, cell-free
[3] = Fraction unbound in rat plasma by equilibrium dialysis method; format: ADME, cell-free
[4] = biological target: T1, Tyrosine-protein kinase Mer (Homo sapiens) (UniProt Q12866); test: Inhibition of N-terminal GST-tagged recombinant human Mer (557 to 882 residues) expressed in baculovirus infected Sf21 cells using GGMEDIYFEFMGGKKK as substrate at 1 uM relative to control
T1 sequence (whole entry): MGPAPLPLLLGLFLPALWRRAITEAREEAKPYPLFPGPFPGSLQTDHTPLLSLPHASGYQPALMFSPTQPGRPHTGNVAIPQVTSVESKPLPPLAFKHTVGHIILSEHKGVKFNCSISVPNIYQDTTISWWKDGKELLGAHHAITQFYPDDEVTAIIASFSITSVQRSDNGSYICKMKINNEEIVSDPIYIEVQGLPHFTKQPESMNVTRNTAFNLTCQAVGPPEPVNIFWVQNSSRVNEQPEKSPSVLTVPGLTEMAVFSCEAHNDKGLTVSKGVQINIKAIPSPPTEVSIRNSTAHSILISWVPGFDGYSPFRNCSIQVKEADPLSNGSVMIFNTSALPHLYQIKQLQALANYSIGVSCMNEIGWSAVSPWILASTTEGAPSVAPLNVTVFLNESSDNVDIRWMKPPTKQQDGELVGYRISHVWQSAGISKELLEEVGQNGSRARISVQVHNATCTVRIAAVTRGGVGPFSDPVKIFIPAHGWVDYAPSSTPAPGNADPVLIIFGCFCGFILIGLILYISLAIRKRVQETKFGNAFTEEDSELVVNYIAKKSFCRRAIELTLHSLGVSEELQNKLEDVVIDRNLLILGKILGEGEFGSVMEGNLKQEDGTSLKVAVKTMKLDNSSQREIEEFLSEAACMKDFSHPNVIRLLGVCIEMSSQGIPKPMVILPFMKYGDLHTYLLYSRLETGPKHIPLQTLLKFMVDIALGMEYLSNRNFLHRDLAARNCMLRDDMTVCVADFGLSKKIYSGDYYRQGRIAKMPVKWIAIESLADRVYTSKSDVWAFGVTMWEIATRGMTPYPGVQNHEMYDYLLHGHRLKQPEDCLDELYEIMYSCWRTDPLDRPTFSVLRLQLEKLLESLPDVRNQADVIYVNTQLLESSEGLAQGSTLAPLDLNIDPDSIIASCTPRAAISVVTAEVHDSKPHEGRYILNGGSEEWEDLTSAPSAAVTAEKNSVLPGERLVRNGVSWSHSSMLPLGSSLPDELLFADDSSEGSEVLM

Mus musculus = test: Time duration during which free plasma concentration stays above in-vitro ATM IC50 level in nude mouse at 50 mg/kg, po; format: ADME, organism-based; settings: in vivo
Method in brief: (§1)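 Nude mice, single oral dose of 50 mg/kg. Vehicle was either a propylene glycol aqueous solution or 10% DMSO:90% captisol solution.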

in vitro [5] = settings: rat, hepatocytes
[6] = biological target: T2, Phosphatidylinositol 4,5-bisphosphate 3-kinase catalytic subunit beta isoform (Homo sapiens, UniProt P42338); test: Inhibition of PI3Kbeta (unknown origin) by cell based assay
[7] = Intrinsic clearance in human hepatocytes assessed per million cells; format: ADME, cell-based, Hepatocyte; settings: read-out: CLH
Method in brief: (§2)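 Intrinsic clearance measured in hepatocytes of each species, reported as µL/min/10⁶ cells.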

[8] = biological target: Dual specificity protein kinase CLK1 (Homo sapiens) (UniProt P49759); test: Inhibition of N-terminal His6-tagged recombinant human CLK1 (130-end residues) expressed in baculovirus infected Sf21 cells at 1 uM relative to control
[9] = Intrinsic clearance in dog hepatocytes assessed per million cells; format: ADME, cell-based, Canis lupus familiaris, Hepatocyte; settings: read-out: CLH; method in brief: as §2
in vitro [10] = settings: human, hepatocytes
[11] = Cmax in nude mouse at 50 mg/kg, po; format: ADME, organism-based; design: dose 50 mg/kg, route oral; settings: in vivo; method in brief: as §1
[12] = biological target: T3, Phosphatidylinositol 4,5-bisphosphate 3-kinase catalytic subunit alpha isoform (Homo sapiens, UniProt P42336); test: Inhibition of PI3Kalpha in human BT474 cells assessed as reduction in AKT phosphorylation at Thr-308 residue; format: cell-based
[13] = biological target: T2, Phosphatidylinositol 4,5-bisphosphate 3-kinase catalytic subunit beta isoform; test: Inhibition of human recombinant PI3Kbeta using PIP2/ATP as substrate incubated for 20 mins followed by substrate addition by Kinase Glo reagent based luminescence assay
[14] = Thermodynamic solubility of the compound in 0.1M aqueous phosphate buffer at pH 7.4 after 24 hrs by LC-UV analysis; format: physicochemical; settings: read-out: Therm_solubility
Method in brief: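 Solid samples equilibrated in 0.1 M aqueous phosphate buffer, pH 7.4, for 24 h at 25 °C.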

[15] = biological target: T4, DNA-dependent protein kinase catalytic subunit (Homo sapiens, UniProt P78527); test: Inhibition of DNAPK (unknown origin) using p53-based peptide substrate preincubated for 5 min prior to ATP addition
[16] = biological target: Vascular endothelial growth factor receptor 2 (Homo sapiens, UniProt P35968); test: Inhibition of KDR (unknown origin)
physchem = settings: octanol/buffer, pH 7.4
[17] = Fraction unbound in mouse plasma by equilibrium dialysis method; format: ADME, cell-free
[18] = biological target: T4, DNA-dependent protein kinase catalytic subunit; test: Inhibition of DNAPK phosphorylation at Ser-2056 residue in human HT-29 cells; format: cell-based
[19] = biological target: Serine/threonine-protein kinase mTOR (Homo sapiens, UniProt P42345); test: Inhibition of C-terminal FLAG-tagged recombinant mTOR (1362 to 2549 residues) (unknown origin) using Biotin-Ahx-Lys-Lys-Ala-Asn-Gln-Val-Phe-Leu-Gly-Phe-Thr-Tyr-Val-Ala-Pro-Ser-Val-Leu-Glu-Ser-Val-Lys-Glu-NH2 as substrate after 90 mins by AlphaScreen assay
[20] = biological target: Dual specificity protein kinase CLK4 (Homo sapiens) (UniProt Q9HAZ1); test: Inhibition of recombinant human CLK4 at 1 uM
[21] = Clearance in Han Wistar rat at 2 mg/kg, iv or 5 mg/kg, po; format: ADME, organism-based; settings: in vivo
[22] = biological target: Phosphatidylinositol 4,5-bisphosphate 3-kinase catalytic subunit gamma isoform (Homo sapiens, UniProt P48736); test: Inhibition of human recombinant PI3Kgamma using PIP2/ATP as substrate incubated for 20 mins followed by substrate addition by Kinase Glo reagent based luminescence assay
[23] = Apparent permeability from apical to basolateral side in human Caco2 cells; format: ADME, cell-based; settings: Caco-2
[24] = biological target: Glycogen synthase kinase-3 beta (Homo sapiens, UniProt P49841); test: Inhibition of GSK3beta (unknown origin)
[25] = Intrinsic clearance in mouse hepatocytes assessed per million cells; format: ADME, cell-based, Hepatocyte; settings: read-out: CLH; method in brief: as §2
[26] = Clearance in dog at 1 mg/kg, iv or 2 mg/kg, po; format: ADME, organism-based, Canis lupus familiaris; settings: in vivo
[27] = AUC (0 to 24 hrs) in nude mouse at 50 mg/kg, po; format: ADME, organism-based; design: dose 50 mg/kg, time < 24 hr, route oral; settings: in vivo; method in brief: as §1
[28] = Oral bioavailability in dog at 2 mg/kg; format: ADME, organism-based, Canis lupus familiaris; settings: in vivo
SW-620 = test: Antitumor activity against human SW620 cells xenografted in immunocompromised athymic Swiss nude mouse assessed as tumor growth inhibition at 50 mg/kg bid administered via oral gavage for 3 days a week for 3 weeks regime after 24 hrs of topoisomerase-1 inhibitor irinotecan administration; format: functional, organism-based
[29] = Oral bioavailability in Han Wistar rat at 5 mg/kg; format: ADME, organism-based; settings: in vivo
[30] = Volume of distribution at steady state in dog at 1 mg/kg, iv or 2 mg/kg, po; format: ADME, organism-based, Canis lupus familiaris; settings: in vivo, read-out: Vdss
[31] = Intrinsic clearance in rat hepatocytes assessed per million cells; format: ADME, cell-based, Hepatocyte; settings: read-out: CLH; method in brief: as §2
[32] = Fraction unbound in dog plasma by equilibrium dialysis method; format: ADME, cell-free, Canis lupus familiaris
[33] = biological target: T3, Phosphatidylinositol 4,5-bisphosphate 3-kinase catalytic subunit alpha isoform; test: Inhibition of human recombinant PI3Kalpha using PIP2/ATP as substrate incubated for 20 mins followed by substrate addition by Kinase Glo reagent based luminescence assay
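Wherever logD is given: determined by the shake flask method.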

T3 sequence (P42336 whole entry, canonical isoform): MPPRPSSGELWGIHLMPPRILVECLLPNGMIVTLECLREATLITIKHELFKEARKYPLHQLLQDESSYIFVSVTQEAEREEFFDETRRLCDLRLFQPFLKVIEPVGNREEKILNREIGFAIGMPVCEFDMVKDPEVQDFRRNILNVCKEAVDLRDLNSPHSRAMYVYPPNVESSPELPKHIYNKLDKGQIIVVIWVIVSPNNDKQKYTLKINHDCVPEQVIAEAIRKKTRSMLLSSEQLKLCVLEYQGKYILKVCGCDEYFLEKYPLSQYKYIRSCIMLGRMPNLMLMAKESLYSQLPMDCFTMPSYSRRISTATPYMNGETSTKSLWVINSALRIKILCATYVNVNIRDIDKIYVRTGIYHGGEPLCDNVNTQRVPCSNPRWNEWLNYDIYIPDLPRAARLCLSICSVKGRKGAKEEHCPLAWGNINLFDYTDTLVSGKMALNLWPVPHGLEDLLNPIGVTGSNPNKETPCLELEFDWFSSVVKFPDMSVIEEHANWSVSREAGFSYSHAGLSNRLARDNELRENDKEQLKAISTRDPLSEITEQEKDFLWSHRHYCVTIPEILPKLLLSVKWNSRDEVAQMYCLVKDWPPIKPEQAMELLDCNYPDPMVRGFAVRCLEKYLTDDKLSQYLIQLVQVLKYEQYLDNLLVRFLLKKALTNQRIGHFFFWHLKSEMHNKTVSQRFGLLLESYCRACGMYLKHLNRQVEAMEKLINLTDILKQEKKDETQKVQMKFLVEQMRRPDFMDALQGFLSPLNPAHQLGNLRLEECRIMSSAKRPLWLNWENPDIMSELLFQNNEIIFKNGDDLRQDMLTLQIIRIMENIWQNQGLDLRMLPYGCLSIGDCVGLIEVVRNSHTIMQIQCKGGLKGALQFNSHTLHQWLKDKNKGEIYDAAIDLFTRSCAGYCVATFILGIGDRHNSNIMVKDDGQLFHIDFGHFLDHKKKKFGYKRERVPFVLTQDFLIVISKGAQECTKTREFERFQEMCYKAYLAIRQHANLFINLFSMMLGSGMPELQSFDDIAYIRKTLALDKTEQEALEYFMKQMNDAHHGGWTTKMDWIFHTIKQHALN
T2 sequence (P42338 whole entry, canonical isoform): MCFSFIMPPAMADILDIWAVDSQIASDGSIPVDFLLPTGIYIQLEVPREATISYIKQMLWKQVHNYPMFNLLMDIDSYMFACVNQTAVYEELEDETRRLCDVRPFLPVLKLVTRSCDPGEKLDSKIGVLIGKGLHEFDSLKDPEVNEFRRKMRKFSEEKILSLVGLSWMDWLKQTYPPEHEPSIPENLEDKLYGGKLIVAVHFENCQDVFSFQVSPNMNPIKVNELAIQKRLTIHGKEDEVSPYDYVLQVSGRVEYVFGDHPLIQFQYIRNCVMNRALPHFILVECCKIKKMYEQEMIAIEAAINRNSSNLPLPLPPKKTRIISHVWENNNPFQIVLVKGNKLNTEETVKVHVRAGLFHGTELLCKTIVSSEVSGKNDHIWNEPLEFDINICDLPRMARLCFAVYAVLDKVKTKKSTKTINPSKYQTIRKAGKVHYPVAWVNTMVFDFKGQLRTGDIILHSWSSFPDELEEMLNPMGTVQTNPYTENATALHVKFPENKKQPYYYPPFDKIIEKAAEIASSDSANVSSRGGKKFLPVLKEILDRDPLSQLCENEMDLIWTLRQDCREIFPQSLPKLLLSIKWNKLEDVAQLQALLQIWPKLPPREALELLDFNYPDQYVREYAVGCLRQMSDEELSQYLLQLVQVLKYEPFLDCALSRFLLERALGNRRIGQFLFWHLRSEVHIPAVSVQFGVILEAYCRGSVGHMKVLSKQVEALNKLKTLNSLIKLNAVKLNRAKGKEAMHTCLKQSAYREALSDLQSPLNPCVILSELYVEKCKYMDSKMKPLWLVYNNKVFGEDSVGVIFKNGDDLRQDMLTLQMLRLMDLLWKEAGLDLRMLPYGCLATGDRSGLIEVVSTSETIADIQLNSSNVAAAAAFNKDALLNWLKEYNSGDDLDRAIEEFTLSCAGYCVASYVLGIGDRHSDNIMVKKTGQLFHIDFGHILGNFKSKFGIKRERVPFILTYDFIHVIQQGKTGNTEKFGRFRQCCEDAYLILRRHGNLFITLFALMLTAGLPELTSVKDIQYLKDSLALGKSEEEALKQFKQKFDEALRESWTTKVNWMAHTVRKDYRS
Sequence of Dual specificity protein kinase CLK1 (Homo sapiens) (P49759 whole entry, looked up): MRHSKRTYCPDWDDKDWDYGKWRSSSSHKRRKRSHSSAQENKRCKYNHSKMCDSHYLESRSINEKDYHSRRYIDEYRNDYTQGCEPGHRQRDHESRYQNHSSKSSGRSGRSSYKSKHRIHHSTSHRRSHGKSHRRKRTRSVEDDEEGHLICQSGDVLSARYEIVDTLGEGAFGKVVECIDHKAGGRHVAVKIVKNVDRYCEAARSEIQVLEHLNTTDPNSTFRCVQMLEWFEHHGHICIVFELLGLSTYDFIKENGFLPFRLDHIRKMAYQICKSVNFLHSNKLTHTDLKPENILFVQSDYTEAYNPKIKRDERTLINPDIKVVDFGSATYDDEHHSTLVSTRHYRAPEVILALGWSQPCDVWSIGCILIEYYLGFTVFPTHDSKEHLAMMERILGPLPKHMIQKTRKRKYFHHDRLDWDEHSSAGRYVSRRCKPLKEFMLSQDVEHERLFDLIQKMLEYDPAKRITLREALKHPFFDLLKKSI
Sequence of Dual specificity protein kinase CLK4 (Homo sapiens) (Q9HAZ1 whole entry, looked up): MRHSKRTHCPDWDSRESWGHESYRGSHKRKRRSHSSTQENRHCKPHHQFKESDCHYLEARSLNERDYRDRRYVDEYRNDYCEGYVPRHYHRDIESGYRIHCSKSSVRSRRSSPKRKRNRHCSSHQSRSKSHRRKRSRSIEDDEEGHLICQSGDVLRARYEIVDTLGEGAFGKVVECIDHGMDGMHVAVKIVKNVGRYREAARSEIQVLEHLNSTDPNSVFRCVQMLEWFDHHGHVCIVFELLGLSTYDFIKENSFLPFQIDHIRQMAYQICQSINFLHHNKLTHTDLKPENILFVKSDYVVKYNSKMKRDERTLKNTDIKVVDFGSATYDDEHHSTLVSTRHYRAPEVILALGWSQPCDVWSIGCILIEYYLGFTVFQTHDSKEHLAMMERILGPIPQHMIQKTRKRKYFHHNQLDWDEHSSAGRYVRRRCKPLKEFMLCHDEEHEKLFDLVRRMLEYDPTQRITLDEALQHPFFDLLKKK
Sequence of Vascular endothelial growth factor receptor 2 (P35968 whole entry): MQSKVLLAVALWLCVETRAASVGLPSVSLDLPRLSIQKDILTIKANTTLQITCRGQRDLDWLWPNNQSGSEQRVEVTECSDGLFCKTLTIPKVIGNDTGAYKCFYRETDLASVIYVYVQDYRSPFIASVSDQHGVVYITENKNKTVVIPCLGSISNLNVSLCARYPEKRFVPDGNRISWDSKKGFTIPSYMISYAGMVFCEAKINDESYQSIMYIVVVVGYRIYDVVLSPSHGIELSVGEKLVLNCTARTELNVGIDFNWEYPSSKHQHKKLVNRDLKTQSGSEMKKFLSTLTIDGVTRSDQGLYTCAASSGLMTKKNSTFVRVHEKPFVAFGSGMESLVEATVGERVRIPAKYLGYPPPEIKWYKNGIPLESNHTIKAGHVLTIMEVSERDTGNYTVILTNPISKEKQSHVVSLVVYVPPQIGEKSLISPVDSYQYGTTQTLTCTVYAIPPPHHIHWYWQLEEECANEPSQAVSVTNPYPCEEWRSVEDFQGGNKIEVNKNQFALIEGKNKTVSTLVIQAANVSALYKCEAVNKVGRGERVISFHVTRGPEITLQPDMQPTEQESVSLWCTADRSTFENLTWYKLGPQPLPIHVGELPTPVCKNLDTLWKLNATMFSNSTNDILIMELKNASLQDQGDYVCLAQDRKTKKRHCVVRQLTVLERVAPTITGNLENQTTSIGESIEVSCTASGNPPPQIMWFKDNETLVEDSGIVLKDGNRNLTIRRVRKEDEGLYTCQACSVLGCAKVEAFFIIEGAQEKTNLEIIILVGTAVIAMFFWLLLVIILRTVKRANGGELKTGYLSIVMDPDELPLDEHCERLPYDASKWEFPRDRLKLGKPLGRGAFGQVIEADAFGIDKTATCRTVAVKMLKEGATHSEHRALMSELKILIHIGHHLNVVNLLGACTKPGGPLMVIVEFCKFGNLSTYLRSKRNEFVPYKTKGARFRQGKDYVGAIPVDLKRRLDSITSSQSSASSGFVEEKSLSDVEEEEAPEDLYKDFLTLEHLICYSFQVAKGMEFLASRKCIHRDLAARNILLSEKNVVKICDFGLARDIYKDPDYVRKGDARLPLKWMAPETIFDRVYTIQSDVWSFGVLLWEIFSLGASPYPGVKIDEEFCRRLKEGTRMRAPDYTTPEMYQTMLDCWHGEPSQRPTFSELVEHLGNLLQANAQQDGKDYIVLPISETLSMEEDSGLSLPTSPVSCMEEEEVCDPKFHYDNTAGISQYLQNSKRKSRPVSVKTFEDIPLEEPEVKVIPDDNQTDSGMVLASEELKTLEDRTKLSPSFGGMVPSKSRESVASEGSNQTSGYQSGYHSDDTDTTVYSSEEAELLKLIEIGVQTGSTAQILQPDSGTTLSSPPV
Sequence of Glycogen synthase kinase-3 beta (P49841 whole entry): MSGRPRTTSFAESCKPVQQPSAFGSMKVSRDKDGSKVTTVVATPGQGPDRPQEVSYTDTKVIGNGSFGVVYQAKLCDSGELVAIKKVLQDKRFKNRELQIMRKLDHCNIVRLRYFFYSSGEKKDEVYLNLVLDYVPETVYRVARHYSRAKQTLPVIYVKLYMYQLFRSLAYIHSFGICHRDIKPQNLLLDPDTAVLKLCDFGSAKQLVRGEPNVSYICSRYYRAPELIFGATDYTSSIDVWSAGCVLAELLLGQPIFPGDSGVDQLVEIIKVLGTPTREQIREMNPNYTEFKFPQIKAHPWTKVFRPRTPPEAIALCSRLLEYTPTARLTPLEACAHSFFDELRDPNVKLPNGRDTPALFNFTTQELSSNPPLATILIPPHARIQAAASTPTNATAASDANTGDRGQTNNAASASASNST

## COCc1ccc(-c2cc3c(N[C@@H](C)c4ccn(C)n4)c(C(N)=O)cnc3cc2F)cn1
[1]
  Vd: 1 L/kg
[2]
  fraction unbound: 0.18
[3]
  fraction unbound: 0.12
[4]
  inhibition: 56%
Mus musculus
  Time: 10 h
In vitro [5]
  hepatocyte CLint at 1.5 h: 5.3 µL/min/1e6 cells
[6]
  IC50: > 17.5 µM
[7]
  hepatocyte CLint: < 1.5 µL/min/1e6 cells
[8]
  inhibition: 57%
[9]
  hepatocyte CLint: 2 µL/min/1e6 cells
In vitro [10]
  hepatocyte CLint at 1.5 h: < 1.5 µL/min/1e6 cells
[11]
  Cmax: 17 µM
[12]
  IC50: 18.8 µM
[13]
  IC50: 12.8 µM
[14]
  solubility thermodynamic at 24 h: 69 µM (≈ 30 µg/mL)
[15]
  IC50: 0.37 µM
[16]
  IC50: 79 µM
physchem
  logD: 2.7
[17]
  fraction unbound: 0.17
[18]
  IC50: > 30 µM
[19]
  IC50: 1.48 µM
[20]
  inhibition: 55%
[21]
  clearance: 13 mL/min/kg
[22]
  IC50: 7.1 µM
[23]
  Papp A→B: 14 ×10⁻⁶ cm/s
[24]
  IC50: > 100 µM
[25]
  hepatocyte CLint: 28 µL/min/1e6 cells
[26]
  clearance: 13 mL/min/kg
[27]
  AUC(0-t) at 24 h: 33 µM·h
[28]
  bioavailability: 71%
SW-620
  TGI: Active
[29]
  bioavailability: 29%
[30]
  Vd: 1.4 L/kg
[31]
  hepatocyte CLint: 5.3 µL/min/1e6 cells
[32]
  fraction unbound: 0.18
[33]
  IC50: 0.445 µM
